Published values of several laboratories.
Compare with care: the assays were run in different laboratories.
Matrix: plasma

Nc1ccc(-c2nc([C@H]3CCc4cc(-c5cc(Cl)ccc5-n5cnnn5)cc(=O)n43)c(F)[nH]2)c(F)n1
AUC(0-inf) (human; oral; 80 mg; single dose, fasted): 17500 ng·h/mL

CCCOc1ccc([C@H]2CNC(=O)N2c2ccc3[nH]cnc3c2)cc1
AUC(0-inf) (human; oral; 200 mg; single dose, fasted, healthy volunteers): 2330 ng·h/mL

CS(=O)(=O)CCC#N
AUC(0-inf) (human; oral; 100 mg; single dose, fasted): 77000 ng·h/mL

COc1ccc(-n2nc(C(N)=O)c3c2C(=O)N(c2ccc(N4CCCCC4=O)cc2)CC3)cc1
AUC(0-inf) (male human; oral; 50 mg; single dose): 4740 ng·h/mL

O=C(Nc1c(Cl)cncc1Cl)c1ccc(OC(F)F)c(OCC2CC2)c1
AUC(0-inf) (human; oral; 0.375 mg; multiple doses, once daily): 81.4 ng·h/mL

C=C(F)C(=O)N1CCN(c2nc(OC[C@@H]3CCCN3C)nc3c2CCN(c2cccc4cccc(Cl)c24)C3)C[C@@H]1CC#N
AUC(0-inf) (human; oral; 600 mg; single dose, fasted): 37100 ng·h/mL

CCOc1cc2ncc(C#N)c(Nc3ccc(OCc4ccccn4)c(Cl)c3)c2cc1NC(=O)/C=C/[C@H]1CCCN1C
AUC(0-inf) (human; oral; 80 mg; single dose): 386 ng·h/mL

COc1ccc([C@@H]2CN(C(=O)[C@@H](O)CO)C[C@@]2(C)[C@@H](C)O)cc1OC1CN(c2ccc(C)cn2)C1
AUC(0-inf) (human; oral; 0.5 mg; single dose, healthy volunteers): 211 ng·h/mL

CC(C)n1cc(C#N)c2cc(-n3cc(C(=O)O)cn3)ccc21
AUC(0-inf) (human; oral; 200 mg; single dose, fasted, healthy volunteers): 44300 ng·h/mL

CC(C)[C@](O)(c1ccc2cc(OC(F)F)c(OC(F)F)cc2c1)c1c[nH]nn1
AUC(0-inf) (female human; oral; 750 mg; single dose): 84600 ng·h/mL

CC(C)(O)c1ccccc1-c1ccc2[nH]c(/C=C/c3ccc(C(F)(F)F)cc3)nc2c1
AUC(0-inf) (male human; oral; 50 mg; single dose, fasted, healthy volunteers): 7820 ng·h/mL

C[C@@]1(c2cc(NC(=O)c3ccc(C#N)cn3)ccc2F)C=CSC(N)=N1
AUC(0-inf) (human; oral; 30 mg; single dose): 2550 ng·h/mL

CO[C@H]1CC[C@H](N2C(=O)CNc3ncc(-c4ccc(C(C)(C)O)nc4)nc32)CC1
AUC(0-inf) (human; oral; 60 mg; patients): 2070 ng·h/mL

C[C@@H](Oc1ccc(S(C)(=O)=O)cc1C(=O)N1C[C@@H]2C[C@]2(c2cc(C(F)(F)F)on2)C1)C(F)(F)F
AUC(0-inf) (human; oral; 25 mg; single dose): 12.2 µM·h

CN(C)CCCNC(=O)/C(=C/CCCCC(=O)NO)COc1cccc2ccccc12
AUC(0-inf) (human; intravenous; 312.5 mg/m²; single dose): 72600 ng·h/mL

CC(C)(Sc1ccncc1-c1ccc(C#N)c2ccccc12)C(=O)O
AUC(0-inf) (male human; oral; 40 mg; single dose, fasted, healthy volunteers): 1270 ng·h/mL

CCCCC[C@H](O)CC[C@@H]1[C@H]2Cc3cccc(OCC(=O)O)c3C[C@H]2C[C@H]1O
AUC(0-inf) (human; inhaled; 18 µg; single dose, healthy volunteers): 0.34 ng·h/mL

Cn1cc(-c2ccc(S(=O)(=O)[C@@H]3C[C@@H](C(=O)NC4(C#N)CC4)N(C(=O)C4(C(F)(F)F)CC4)C3)c(C(F)(F)F)c2)cn1
AUC(0-inf) (human; oral; 1 mg; single dose, fasted, healthy volunteers): 44.9 ng·h/mL

O=C(/C=C/c1cccc(S(=O)(=O)Nc2ccccc2)c1)NO
AUC(0-inf) (human; intravenous; 1800 mg/m²; patients): 55200 ng·h/mL

CCc1cnn2c(NCc3ccc[n+]([O-])c3)cc(N3CCCC[C@H]3CCO)nc12
AUC(0-inf) (human; intravenous; 9 mg/m²; patients): 796 ng·h/mL

CCc1nc2c(C)cc(N3CCN(CC(=O)N4CC(O)C4)CC3)cn2c1N(C)c1nc(-c2ccc(F)cc2)c(C#N)s1
AUC(0-inf) (human; oral; 60 mg; single dose, fed, healthy volunteers): 2400 ng·h/mL
